Activity calls are given as the source filed them. The rule behind the calls is not given here.
Key:
Type in all cases: functional, organism-based
Mus musculus [1] = assay: Antinociceptive activity against formalin-induced pain in mouse assessed as paw licking during late phase (10 to 60 mins) at 10 mg/kg, ip administered 40 mins before formalin challenge; parameters: dose 10 mg/kg
Summary of the method: (§1)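 Mice were acclimated 30 min in an observation chamber, then given 20 μL of 2.5% formalin sc into the dorsal hind paw. Dosing was ip (2% DMSO/saline vehicle) 40 min beforehand. Time spent licking the injected paw was scored over 0–10 min and 10–60 min. n = 6/group, means ± SEM, ANOVA with Tukey.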

Mus musculus [2] = assay: Antinociceptive activity in mouse assessed as inhibition of acetic acid-induced abdominal constrictions at 10 mg/kg, ip administered 40 mins before acetic acid challenge measured for 30 mins; parameters: dose 10 mg/kg; conditions: Abdomen
Summary of the method: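 Dosing was ip in 2% DMSO/saline 40 min before ip acetic acid (0.8% v/v, 10 mL/kg). Writhes (abdominal contraction with hind-limb stretching) were counted over 0–30 min. n = 6 mice/group, means ± SEM, ANOVA with Tukey.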

Mus musculus [3] = assay: Antinociceptive activity against formalin-induced pain in mouse assessed as paw licking during early phase (0 to 10 mins) at 10 mg/kg, ip administered 40 mins before formalin challenge; parameters: dose 10 mg/kg; summary of the method: as §1
Mus musculus [4] = assay: Inhibition of IL1-beta production in Freund's complete adjuvant-induced mouse at 2 mg/kg, ip administered 40 mins before CFA challenge measured after 2 hrs by ELISA; parameters: dose 2 mg/kg
Summary of the method: (§2)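 CFA was given intraplantar, with ip dosing (2% DMSO/saline vehicle) 40 min earlier. At 2 h, paw skin was taken under terminal halothane anesthesia. Tissue was extracted (100 mg/mL PBS with 0.4 M NaCl, 0.05% Tween 20 and protease inhibitors) and centrifuged at 3000g for 10 min. Supernatant was assayed by mouse ELISA, in pg/mL. n = 6/group.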

Mus musculus [5] = assay: Antinociceptive activity against Freund's complete adjuvant-induced paw inflammation in mouse assessed as reduction in paw edema at 2 mg/kg, ip administered 40 mins before CFA challenge measured after 6 hrs; parameters: dose 2 mg/kg
Summary of the method: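 CFA (20 μL, 1 mg/mL heat-killed M. tuberculosis) was injected sc into the right hind plantar surface. Treatment was ip in 2% DMSO/saline 40 min before. Paw volume was read by plethysmometer before and after CFA, and edema taken as the volume difference (mm3/paw). n = 6 mice/group, means ± SEM, two-way ANOVA with Bonferroni.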

Mus musculus [6] = assay: Inhibition of TNF-alpha production in Freund's complete adjuvant-induced mouse at 2 mg/kg, ip administered 40 mins before CFA challenge measured after 2 hrs by ELISA; parameters: dose 2 mg/kg; summary of the method: as §2

Structure (SMILES) | Activity (Mus musculus [1]) | Activity (Mus musculus [2]) | Activity (Mus musculus [3]) | inhibition (Mus musculus [4]) | Activity (Mus musculus [5]) | inhibition (Mus musculus [6])
COc1ccc2c(c1)c(CC(=O)O)c(C)n2C(=O)c1ccc(Cl)cc1 | Active | Active | Active | – | – | –
C[C@@H]1C[C@H]2[C@@H]3CCC4=CC(=O)C=C[C@]4(C)[C@@]3(F)[C@@H](O)C[C@]2(C)[C@@]1(O)C(=O)CO | – | – | – | Active | inactive | Active

Reference: ChEMBL document CHEMBL1833877, “Antinociceptive properties of bergenin” (J Nat Prod, 2011)
